Test results as given in ChEMBL document CHEMBL2057177, “Analogues of fenarimol are potent inhibitors of Trypanosoma cruzi and are efficacious in a murine model of Chagas disease” (J Med Chem, 2012).
Converted amounts (≈) assume the structure as drawn. The source made the active and inactive calls. The calls are words filed in the database; no cut-off is given here.

Tests used:
Trypanosoma cruzi [1] = test: Antitrypanosomal activity against trypomastigotes of Trypanosoma cruzi Tulahuen infected in Swiss mouse model of chagas disease assessed as decrease in parasite level in blood at 50 mg/kg, po administered 8 day after post infection qd for 10 days measured on day 21; type: functional, organism-based; set-up: dose 50 mg/kg
Trypanosoma cruzi [2] = test: Antitrypanosomal activity against trypomastigotes of Trypanosoma cruzi Tulahuen infected in Swiss mouse model of chagas disease assessed as level of parasite in blood at 20 mg/kg, po qd for 20 days measured after 30 day; type: functional, organism-based; set-up: dose 20 mg/kg
Outline: (§1)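 Female Swiss mice infected ip with Tulahuén parasites; oral gavage dosing in HPMC vehicle, daily from day 8 post-infection. Dosing is followed by 10 days without compound. If blood is then parasite-free, mice receive cyclophosphamide ip 50 mg/kg/day, up to three cycles (4 days on, 3 rest). Parasitemia counted in tail-prick blood by hemocytometer.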

[3] = Oral bioavailability in Sprague-Dawley rat at 17.6 mg/kg; type: ADME, organism-based; conditions: in vivo
Outline: (§2)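 Overnight-fasted male Sprague–Dawley rats (272–320 g), n = 2 per route. IV dose given as a 10 min jugular infusion in aqueous solution; oral dose by gavage as aqueous suspension. Arterial blood taken via carotid cannula up to 24 h. Plasma measured by LC-MS after acetonitrile precipitation. Noncompartmental analysis. Blood clearance = plasma clearance divided by in vitro blood/plasma ratio. Bioavailability from mean dose-normalised AUC0–inf, oral versus IV.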

[4] = Apparent volume of distribution at steady state in Sprague-Dawley rat at 5.2 mg/kg, iv; type: ADME, organism-based; set-up: dose 5.2 mg/kg, route intravenous; conditions: in vivo, read-out: Vdss(app); outline: as §2
CYP3A4/5 [5] = target: T1, CYP3A4/5 (Homo sapiens, UniProt P08684+P20815); test: Inhibition of CYP3A4/5 in human liver microsomes; type: ADME, Microsome
[6] = Kinetic solubility of the compound at pH 6.5 by nephelometric analysis; type: physicochemical; conditions: buffer, read-out: Kinetic_solubility
Trypanosoma cruzi [7] = test: Antitrypanosomal activity against trypomastigotes of Trypanosoma cruzi Tulahuen infected in Swiss mouse model of chagas disease assessed as decrease in parasite level in blood at 20 mg/kg, po administered 8 day after post infection qd for 20 days; type: functional; set-up: scale not given: the % may be the effect or the level left
Outline: (§3)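 Female outbred Swiss mice, about 8 weeks old, infected ip with Tulahuén parasites; five mice per group. Daily dosing starts day 8 post-infection. Oral doses given by gavage in HPMC vehicle (0.5% HPMC, 0.4% Tween 80, 0.5% benzyl alcohol); ip doses in PBS with 0.4% Tween 80 and 10% PEG400. Tail-prick blood taken days 8, 9, 12, 14, 16, 19 and 27 post-infection, red cells lysed, and live trypomastigotes counted by hemocytometer. % efficacy = (vehicle mean − treated mean)/vehicle mean × 100. Survival recorded as surviving/infected-and-treated.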

Trypanosoma cruzi [8] = test: Antitrypanosomal activity against trypomastigotes of Trypanosoma cruzi Tulahuen infected immunosuppressed Swiss mouse assessed as level of parasite in blood at 20 mg/kg, po administered 8 day after post infection qd for 20 days measured after 3 cycles of immunosuppression; type: functional, organism-based; set-up: dose 20 mg/kg
[9] = Blood Clearance in Sprague-Dawley rat at 5.2 mg/kg, iv; type: ADME, organism-based; set-up: dose 5.2 mg/kg, route intravenous; conditions: whole blood; outline: as §2
Trypanosoma cruzi [10] = test: Antitrypanosomal activity against trypomastigotes of Trypanosoma cruzi Tulahuen infected in Swiss mouse model of chagas disease assessed as decrease in parasite level in blood at 50 mg/kg, po administered 8 day after post infection qd for 10 days; type: functional, organism-based; set-up: dose 50 mg/kg
[11] = Elimination half life in Sprague-Dawley rat at 5.2 mg/kg, iv; type: ADME, organism-based; set-up: dose 5.2 mg/kg, route intravenous; conditions: in vivo, read-out: beta t1/2 (converted); outline: as §2
Trypanosoma cruzi [12] = test: Antitrypanosomal activity against trypomastigotes of Trypanosoma cruzi Tulahuen infected immunosuppressed Swiss mouse assessed as level of parasite in blood at 50 mg/kg, po administered after 2 cycles of immunosuppression qd for 10 days; type: functional, organism-based; set-up: dose 50 mg/kg
Trypanosoma cruzi [13] = test: Antitrypanosomal activity against trypomastigotes of Trypanosoma cruzi Tulahuen infected immunosuppressed Swiss mouse assessed as level of parasite in blood at 100 mg/kg, po administered 8 day after post infection qd for 20 days measured after 3 cycles of immunosuppression; type: functional, organism-based; set-up: dose 100 mg/kg
Trypanosoma cruzi [14] = test: Antitrypanosomal activity against trypomastigotes of Trypanosoma cruzi Tulahuen expressing the beta- galactosidase gene infected rat L6 cells after 96 hrs; type: functional, organism-based; conditions: L6, 96 h
Outline: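 Tulahuén trypomastigotes expressing β-galactosidase, maintained by serial passage in L6 cells. L6 cells seeded and left 24 h at 37 °C, 5% CO2, then infected at MOI 3 for 48 h. Compound exposure 96 h, benznidazole control. CPRG with 0.3% Nonidet P-40 added, absorbance at 530 nm after 4−6 h. IC50 taken from % inhibition curve; mean of at least two assays.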

Trypanosoma cruzi [15] = test: Antitrypanosomal activity against trypomastigotes of Trypanosoma cruzi Tulahuen infected in Swiss mouse model of chagas disease assessed as decrease in parasite level in blood at 100 mg/kg, po administered 8 day after post infection qd for 20 days; type: functional; set-up: scale not given: the % may be the effect or the level left
Trypanosoma cruzi [16] = test: Antitrypanosomal activity against trypomastigotes of Trypanosoma cruzi Tulahuen infected in Swiss mouse model of chagas disease assessed as increase in host survival at 100 mg/kg, po administered 8 day after post infection qd for 20 days; type: functional, organism-based; set-up: dose 100 mg/kg
Trypanosoma cruzi [17] = test: Antitrypanosomal activity against trypomastigotes of Trypanosoma cruzi Tulahuen infected in Swiss mouse model of chagas disease assessed as increase of host survival at 100 mg/kg, ip administered 8 days after post infection qd for 5 days; type: functional, organism-based; set-up: dose 100 mg/kg; outline: as §3
[18] = Plasma concentration in Swiss mouse at 20 mg/kg, po after 8 hrs; type: ADME, organism-based; set-up: dose 20 mg/kg, route oral
Outline: (§4)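 Nonfasted male Swiss outbred mice (23.8–39.9 g), fed throughout. Dosed by oral gavage as solution or suspension in aqueous vehicle. Plasma assayed by LC-MS against blank-plasma standards after acetonitrile precipitation; LLOQ 0.001–0.015 μM.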

CYP3A4/5 [19] = target: T1, CYP3A4/5; test: Inhibition of […] in human liver microsomes at 20 uM; type: ADME, Microsome
Trypanosoma cruzi [20] = test: Antitrypanosomal activity against trypomastigotes of Trypanosoma cruzi Tulahuen infected in Swiss mouse model of chagas disease assessed as decrease in parasite level in blood at 100 mg/kg, ip administered 8 days after post infection qd for 5 days; type: functional; set-up: scale not given: the % may be the effect or the level left; conditions: route intraperitoneal; outline: as §3
[21] = Plasma concentration in Swiss mouse at 20 mg/kg, po after 1 hr; type: ADME, organism-based; set-up: dose 20 mg/kg, route oral; outline: as §4
Trypanosoma cruzi [22] = test: Antitrypanosomal activity against trypomastigotes of Trypanosoma cruzi Tulahuen infected immunosuppressed Swiss mouse assessed as level of parasite in blood at 20 mg/kg, po administered after 2 cycles of immunosuppression qd for 10 days; type: functional, organism-based; set-up: dose 20 mg/kg; outline: as §1
[23] = Plasma concentration in Swiss mouse at 50 mg/kg, po after 1 hr; type: ADME, organism-based; set-up: dose 50 mg/kg, route oral; outline: as §4
Trypanosoma cruzi [24] = test: Antitrypanosomal activity against trypomastigotes of Trypanosoma cruzi Tulahuen infected in Swiss mouse model of chagas disease assessed as increase of host survival at 2 mg/kg, po administered 8 days after post infection qd for 5 days; type: functional, organism-based; set-up: dose 2 mg/kg; outline: as §3
[25] = Plasma concentration in Swiss mouse at 50 mg/kg, po after 8 hrs; type: ADME, organism-based; set-up: dose 50 mg/kg, route oral; outline: as §4
Trypanosoma cruzi [26] = test: Antitrypanosomal activity against trypomastigotes of Trypanosoma cruzi Tulahuen infected in Swiss mouse model of chagas disease assessed as decrease in parasite level in blood at 50 mg/kg, po administered 8 days after post infection qd for 5 days; type: functional; set-up: scale not given: the % may be the effect or the level left; outline: as §3
[27] = Plasma concentration in Swiss mouse at 50 mg/kg, po after 24 hrs; type: ADME, organism-based; set-up: dose 50 mg/kg, route oral; outline: as §4
Trypanosoma cruzi [28] = test: Antitrypanosomal activity against trypomastigotes of Trypanosoma cruzi Tulahuen infected in Swiss mouse model of chagas disease assessed as decrease in parasite level in blood at 10 mg/kg, ip administered 8 days after post infection qd for 5 days; type: functional; set-up: scale not given: the % may be the effect or the level left; conditions: route intraperitoneal; outline: as §3
Trypanosoma cruzi [29] = test: Antitrypanosomal activity against trypomastigotes of Trypanosoma cruzi Tulahuen infected in Swiss mouse model of chagas disease assessed as decrease in parasite level in blood at 2 mg/kg, po administered 8 days after post infection qd for 5 days; set-up: scale not given: the % may be the effect or the level left
Trypanosoma cruzi [30] = test: Antitrypanosomal activity against trypomastigotes of Trypanosoma cruzi Tulahuen infected in Swiss mouse model of chagas disease assessed as increase of host survival at 10 mg/kg, po administered 8 days after post infection qd for 5 days; type: functional, organism-based; set-up: dose 10 mg/kg; outline: as §3

In the case of `N#Cc1ccc(C(O)(c2ccc(C(F)(F)F)cc2)c2cccnc2)cc1` (racemic), the Activity (Trypanosoma cruzi [1]) is reported as “Active”, the Activity (Trypanosoma cruzi [2]) is reported as “Active” and the bioavailability [3] is reported as 68.1%. The Vd [4] was 5.7 L/kg, the IC50 (CYP3A4/5 [5]) was 7600 nM and the solubility kinetic [6] was 6.3 µg/mL (≈ 17.8 µM). The Activity (Trypanosoma cruzi [7]) was >99%, the Activity (Trypanosoma cruzi [8]) was “Active” and the clearance [9] was 24.4 mL/min/kg. For the same compound, the Activity (Trypanosoma cruzi [10]) was “Active”, the half-life [11] was 5.1 h and the Activity (Trypanosoma cruzi [12]) was “inactive”. For the same compound, the Activity (Trypanosoma cruzi [13]) was “Active” and the IC50 (Trypanosoma cruzi [14]) was 12 nM.
With `O=C(Cn1ccnc1[N+](=O)[O-])NCc1ccccc1` [BENZNIDAZOLE] the Activity (Trypanosoma cruzi [15]) was >99%, the Activity (Trypanosoma cruzi [8]) was “Active” and the Activity (Trypanosoma cruzi [16]) was “Active”. For the same compound, the Activity (Trypanosoma cruzi [13]) was “Active”.
In the case of `OC(c1ccc(Cl)cc1)(c1cncnc1)c1ccccc1Cl` (centres undefined) [FENARIMOL], the Activity (Trypanosoma cruzi [17]) is reported as “Active”, the concentration at 8 h [18] is reported as 0.08 µM and the inhibition at 20 µM (CYP3A4/5 [19]) is reported as 66%. The Activity (Trypanosoma cruzi [20]) was 80%, the concentration at 1 h [21] was 2.1 µM and the IC50 (Trypanosoma cruzi [14]) was 350 nM.
With `CC[C@@H]([C@H](C)O)n1ncn(-c2ccc(N3CCN(c4ccc(OC[C@@H]5CO[C@@](Cn6cncn6)(c6ccc(F)cc6F)C5)cc4)CC3)cc2)c1=O` [POSACONAZOLE] the Activity (Trypanosoma cruzi [22]) was “inactive”, the Activity (Trypanosoma cruzi [2]) was “Active” and the concentration at 1 h [23] was 6.4 µM. For the same compound, the solubility kinetic [6] was 3.1 µg/mL (≈ 4.42 µM), the Activity (Trypanosoma cruzi [7]) was >99% and the Activity (Trypanosoma cruzi [24]) was “Active”. The concentration at 8 h [18] was 13.6 µM, the inhibition at 20 µM (CYP3A4/5 [19]) was 98% and the concentration at 8 h [25] was 11.1 µM. It also gave an Activity (Trypanosoma cruzi [26]) of 100%, a concentration at 24 h [27] of 3.8 µM and an Activity (Trypanosoma cruzi [28]) of 100%. For the same compound, the Activity (Trypanosoma cruzi [29]) was 100%, the concentration at 1 h [21] was 6.3 µM and the Activity (Trypanosoma cruzi [30]) was “Active”.
